High-throughput results as filed in PubChem.
This is one part of a sample in which hits are shown more often than they occur.
HCT116 bCat-KO – beta-catenin-lacking colon tumor cell growth suppression. HCT116 beta-catenin knockout viability, CellTiter-Glo, 60 h; stronger effect = lower value. viability, % at 10 µM. hit rate 1.5% among 140,000. AID 818;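 active means viability at or under a set limit, the compound median less 4 SD, cut at about 6% in these data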;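 further: 0% = Hyamine 1622 control at 20 µM and 100% = untreated cell control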
H69AR inhibit – blocks growth of human H69AR lung tumor cells | viability, % at 10 µM | hit rate 6% among 85,000 | H69AR lung tumor viability, ATP luminescence, 72 h; stronger effect = lower value;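 active means viability at or below 40%; inactive means viability above 40%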;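 further: multidrug resistant small cell line overexpressing MRP-1 efflux transporter; 100% = mean luminescence of untreated control wells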
HCT116 PTEN-null – suppresses growth of cells with PTEN deletion; HCT116 PTEN-null viability, CellTiter-Glo, 60 h; stronger effect = lower value; viability, % at 10 µM; hit rate 1.2% among 140,000; AID 827;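 active means viability at or below a set limit, 4 SD under the median of all tested compounds, cut at about 3.7% in these data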;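 further: PTEN knockout HCT116 line with beta catenin targeted HCT116 as companion control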
HUVEC inhibit – blocks proliferation of human endothelial cells. HUVEC proliferation, CellTiter-Glo luminescence, 72 h; stronger effect = lower value. viability, % at 10 µM (by protocol). hit rate 1.1% among 86,000;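 active means viability at or below 30%; inactive means viability above 30%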;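 further: 100% = median luminescence of DMSO-only cell control wells on each plate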
Fibroblast inh – blocks proliferation of human lung fibroblasts; hit rate 1.1% among 85,000; viability, % at 10 µM; LL 47 human lung fibroblast viability, ATP luminescence; stronger effect = lower value; AID 719;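 active means viability at or below 50% in the single dose screen; inactive means viability above 50%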;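 further: compound exposure lasted 72 h before the ATP readout; 100% = median luminescence of untreated cell-only wells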
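Test system: LL 47 human lung fibroblasts / Incubation: 72 h compound exposure at 37 °C after overnight plating / Technique: luminescent ATP detection, CellTiter-Glo / Compound dosing: 0.1% DMSO in all compound wells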
Numbers without * were called inactive; x = no result given.

SMILES	HCT116 bCat-KO	H69AR inhibit	HCT116 PTEN-null	HUVEC inhibit	Fibroblast inh
COc1ccc(Nc2nc(N3CCCC3)c3ccccc3n2)cc1	1.7*	36*	1.9*	7.7*	20*
CC(CN1CCOCC1)C(=O)c1ccccc1 (configuration not stated)	95	111	101	95	107
O=C(CN1CCCCCCC1)N/N=C/c1ccc(F)c(F)c1	104	x	104	x	x
Cc1ccc2nc(N3CC(=O)Nc4ccccc43)nc(-c3ccccc3)c2c1	1.4*	x	1.2*	x	x
Cn1c(=O)n(Cc2ccccc2)c(=O)c2c1nc1n2CCCN1Cc1ccccc1	92	32*	84	92	91
COc1cc2nc(SCc3c(C)noc3C)n(CCC3=CCCCC3)c(=O)c2cc1OC	50	27*	48	71	86
CN(C)c1ccc(-c2nc3ccccn3c2/N=C/c2ccc(Br)cc2)cc1	47	x	54	x	x
CCCn1c2ccccc2c2nnc(SC(CC)C(=O)Nc3sc4c(c3C#N)CCCC4)nc21 (configuration not stated)	79	x	66	x	x
O=C1S/C(=C\c2ccc(N3CCOCC3)o2)C(=O)N1Cc1ccc(F)cc1	80	x	83	x	x
CCOC(=O)c1c(NC(=O)CSc2n[nH]c(-c3ccco3)n2)sc(C)c1C	87	80	97	89	96
CC(=O)c1cccc(NC(=O)COC(=O)[C@@H](NC(=O)OCc2ccccc2)C(C)C)c1	96	x	105	x	x
CCOC(=O)c1nnn(-c2nonc2-n2cccc2)c1CN1CCC(C)CC1	63	85	63	109	92
O=C(Oc1nsnc1N1CCOCC1)N(c1ccccc1)c1ccccc1	82	84	80	93	x
O=c1c2ccccc2nc(/C=C/c2ccc(O)cc2)n1CCc1ccccc1	56	x	35	x	x
CCc1ccccc1NS(=O)(=O)c1ccc2[nH]cc(C(=O)NCc3ccco3)c(=O)c2c1	56	70	58	28*	89
Cc1ccccc1C(=O)Nc1cccc(NC(=O)c2ccc(-c3ccc(Br)cc3)o2)c1	3.7*	22*	5	64	52
CCc1c(C)c(C#N)c2nc3ccccc3n2c1-n1nc(C)cc1C	86	62	88	114	95
COc1cccc(NC(=O)c2ccc(CN3CCOCC3)cc2)c1	70	87	91	99	101
COC(=O)c1ccc(Cl)c(NC(=O)NC2CCCCC2)c1	95	29*	99	87	102
Cc1nc(Nc2ccc3c(c2)OCO3)c2oc3ccccc3c2n1	81	x	69	x	x
CCCCN1CCc2c1nc1ccc(Br)cc1c2N	8	68	6	13*	28*
C=CCn1c(SCC(=O)Nc2ccc(C(=O)OCC)cc2)nnc1-c1sc(N)nc1C	79	39*	88	99	101
O=C(Nc1ccc(Cl)c(Cl)c1)Nc1cc(S(=O)(=O)N2CCOCC2)ccc1N1CCCC1	37	x	24	x	x
Cn1c(Cn2c(C(F)(F)F)nc3ccccc32)nc2ccccc21	99	92	107	92	91
CC(=O)Cc1nsc(NC(=O)c2ccc(-c3cc(C(F)(F)F)ccc3Cl)o2)n1	45	x	43	67	73
SMILES	HCT116 bCat-KO	H69AR inhibit	HCT116 PTEN-null	HUVEC inhibit	Fibroblast inh
CC1(C)CC(=O)C2=C(C1)N(c1ccccc1)C(=O)C2(O)C(F)(F)F (configuration not stated)	98	x	85	x	x
CN(C)C(=O)CCc1nc2sc3c(c2c(=O)[nH]1)CCCC3	97	91	112	101	104
O=C(O)C1CCN(c2nc(-c3ccccc3)nc3c2oc2ccccc23)CC1	96	19*	90	79	93
C/C(=N\NC(=O)c1ccc(Cl)c(Cl)c1)c1ccc(Br)s1	6.1*	x	3.6*	x	x
Cc1cc(C)c2nc(SCC(=O)N3CC(=O)Nc4ccccc43)c(C#N)cc2c1	18	24*	20	43	63
Cc1cccc(-n2ncc3c(NCc4ccco4)ncnc32)c1	24	26*	32	73	89
Cc1ccc(C(=O)/C=C/c2ccc3c(c2)OCO3)o1	7	x	10	x	x
O=C(NCc1ccccc1)c1noc2c1CCCC2	23	62	20	91	90
CN(CC(=O)Nc1ccc(N2CCOCC2)cc1)CC(=O)Nc1ccccc1C#N	89	x	88	x	x
Cc1ccc(-n2ncc3c(=O)[nH]c(SCC(=O)N4CCOCC4)nc32)cc1	87	56	104	91	90
CCOc1ccc(S(=O)(=O)n2cnc3cc(C)c(C)cc32)cc1	82	91	98	85	100
C=CCNC(=O)CCCOc1ccc(C)cc1	88	106	93	94	101
O=c1c2ccccc2nc(SCc2ccccc2)n1Cc1ccco1	87	93	90	116	89
OCCN1CCN(CCCN2c3ccccc3Sc3ccc(Cl)cc32)CC1	1.5*	1.5*	2.3*	1.8*	28*
Cc1ccc(Cn2nc(C)c(NC(=O)c3cc(-c4ccc5c(c4)OCO5)on3)c2C)cc1	89	7.4*	83	34	93
CCOC(=O)c1c(NC(=O)CSc2nc(C)cc(C)c2C#N)sc(C(C)=O)c1C	104	19*	108	38	59
CCc1ccc(-n2c(C)cc(/C=N/NC(=O)OC)c2C)cc1	56	x	58	x	x
C=CCn1c(SCc2c(C)noc2C)nc2sc3c(c2c1=O)CCCC3	23	28*	20	55	89
O=C(Nc1cccnc1)c1ccc(COc2cc(Cl)ccc2Cl)o1	36	37*	30	50	82
CC(=O)Nc1nc(C)c(-c2csc(Nc3ccc(O)cc3)n2)s1	13	7.2*	18	40	47*
C/C=C(/C(=C/C)c1ccc(O)cc1)c1ccc(O)cc1	60	21*	60	61	90
COc1cccc(/C=N/n2c(N)c(S(=O)(=O)c3cccs3)c3nc4ccccc4nc32)c1OC	2.1*	x	2.8*	x	x
c1ccc2c(c1)CCN(c1ncnc3c1[nH]c1ccccc13)C2	8	x	15	x	x
COc1ccc(-c2n[nH]c(C)c2-c2ccc(Cl)cc2)c(O)c1OC	44	35*	41	60	90
COc1ccc(-c2nc3oc4cc(OC)ccc4c(=O)c3c(=O)n2Cc2ccco2)cc1	87	3.8*	80	102	100
SMILES	HCT116 bCat-KO	H69AR inhibit	HCT116 PTEN-null	HUVEC inhibit	Fibroblast inh
Cc1ccc(-n2ncc3c(=O)[nH]c(SCC(=O)N4CCN(c5ccccc5)CC4)nc32)cc1	91	59	91	98	98
CCCCNC(=S)N(Cc1c(C)noc1C)c1ccccc1	89	x	77	x	x
COC(=O)c1ccc(OC)cc1OCC(=O)N1CCN(c2ccc(F)cc2)CC1	88	x	78	x	x
Cc1cc(N2CCCCC2)nc2ccc(NC(=O)c3ccc(Br)o3)cc12	53	44	54	34	93
CCOC(=O)CSc1nc(N)c2c3c(sc2n1)CCCC3	86	89	83	98	97
CC(=O)OCC(=O)Nc1ccc(C(C)=O)cc1	93	39*	83	97	101
